Published values pooled from the literature.
Each line is one published result; the experiments were not run side by side. ≈ marks a conversion by molar mass, not a printed value.
Organism: Pseudomonas aeruginosa

| SMILES | assay | system | conditions | endpoint | result |
| --- | --- | --- | --- | --- | --- |
| CCCCCCCCCCCC(=O)OC[C@H]1O[C@@H](n2cc(C)c(=O)[nH]c2=O)C[C@@H]1OC(=O)c1ccc(C(C)(C)C)cc1 | microbial killing, broth dilution |  |  | MBC | 16 µg/mL (≈ 27.4 µM) |
| CSc1ccc(/C=C/c2cc(/C=C3\Sc4ccccc4N3CCCN3CCCC3)c3ccccc3[n+]2C)cc1.[I-] | microbial growth, broth dilution | ATCCBAA2108 | drug-resistant strain | MIC | 64 µg/mL |
| CC1(C)S[C@@H]2[C@H](NC(=O)[C@H](N)c3ccccc3)C(=O)N2[C@H]1C(=O)O | microbial growth, well diffusion | ATCC27853 | 60000 µg/mL | inhibition zone | 32 mm |
| O=C(Nc1cccc(-c2cc(C(=O)O)no2)c1)Nc1ccc(Cl)c(Cl)c1 | microbial growth, broth dilution | ATCC27853 |  | MIC | > 64 µg/mL |
| CCCCCCCCCCCC(=O)OC[C@H]1O[C@@H](n2cc(C)c(=O)[nH]c2=O)C[C@@H]1O | microbial killing, broth dilution |  |  | MBC | 16 µg/mL (≈ 37.7 µM) |
| COc1cccc(OC)c1C(=O)N[C@@H]1C(=O)N2[C@@H]1SC(C)(C)[C@@H]2C(=O)O | microbial growth, broth dilution | ATCCBAA2108 | drug-resistant strain | MIC | > 64 µg/mL |
| O=C(O)c1cn(C2CC2)c2cc(N3CCNCC3)c(F)cc2c1=O | microbial growth | K799/61 | 1000 µg/mL | inhibition zone | 33.5 mm |
| C[C@@H](O)[C@H]1C(=O)N2C(C(=O)O)=C(S[C@@H]3CN[C@H](C(=O)N(C)C)C3)[C@H](C)[C@H]12 | microbial growth | PAO1 |  | MIC90 | 0.25 µg/mL (≈ 0.652 µM) |
| COC(=O)c1cc(-c2cccc(NC(=O)Nc3cccc(F)c3)c2)on1 | microbial growth, broth dilution | ATCC27853 |  | MIC | > 64 µg/mL |
| ONCc1cc(F)cc(F)c1 | microbial growth | ATCC15692 | 8 h | MIC50 | 150 µg/mL (≈ 943 µM) |
